M4 antag = antagonists of human muscarinic M4 receptor (CHRM4); P08173; CHO-hM4 cells, ACh EC80, Fluo-8 calcium fluorescence; inhibition, % at 3 µM; actives 0.73% (n = 360,000); AID 624125;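 active means inhibition above its plate's cutoff, the mean inhibition of sample wells plus 3 SD, cut at about 27% in these data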
Target sequence (P08173 whole entry, looked up): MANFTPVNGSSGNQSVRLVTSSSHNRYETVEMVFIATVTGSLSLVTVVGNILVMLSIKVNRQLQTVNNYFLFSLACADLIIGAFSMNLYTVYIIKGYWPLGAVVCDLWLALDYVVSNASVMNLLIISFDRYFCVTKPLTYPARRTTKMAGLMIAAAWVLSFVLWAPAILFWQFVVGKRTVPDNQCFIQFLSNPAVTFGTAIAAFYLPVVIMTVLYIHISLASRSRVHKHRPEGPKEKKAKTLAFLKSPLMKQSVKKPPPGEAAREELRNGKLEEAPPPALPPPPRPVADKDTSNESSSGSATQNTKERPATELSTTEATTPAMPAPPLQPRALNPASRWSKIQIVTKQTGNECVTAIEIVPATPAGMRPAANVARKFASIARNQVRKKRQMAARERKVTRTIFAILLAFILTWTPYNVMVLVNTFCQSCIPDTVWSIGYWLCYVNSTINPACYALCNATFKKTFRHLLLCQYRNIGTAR
M5 antag = antagonists of human muscarinic M5 receptor (CHRM5); CHO-hM5 cells, Fluo-8 calcium fluorescence, ACh EC80; inhibition, % at 3 µM; actives 0.59% (n = 360,000); AID 624040;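 active means inhibition above a per-plate cutoff, the mean of that plate's test compounds plus 3 SD, cut at about 27% in these data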
CHRM4 PAM = CHRM4 positive allosteric modulation; P08173; CHO-K1 hM4/Gqi5, Fluo-8 calcium fluorescence, ACh EC20; 0% = ACh EC20, 100% = maximal ACh; activation, % at 3 µM; actives 0.4% (n = 360,000);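 active means activation above its plate's cutoff, the mean activation of sample wells plus 3 SD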
M4 ag = agonists of human muscarinic M4 receptor (CHRM4); P08173; CHO-K1 hM4/Gqi5, Fluo-8 calcium fluorescence; vehicle 0%, full acetylcholine response 100%; activation, % at 3 µM; actives 0.14% (n = 360,000); AID 624127;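 active means activation above the run mean over all test wells plus 3 SD, cut at about 32% in these data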;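 further: peak over basal fluorescence ratio per well then scaled between controls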
CHRM5 PAM = potentiates acetylcholine response at human M5 receptor; activation, % at 3 µM; actives 0.3% (n = 360,000); CHO-K1 hM5, Fluo-8 calcium, ACh EC20 PAM; 0% = ACh EC20, 100% = ACh EC100; P08912;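 active means activation above the run cutoff, the mean activation of all test compounds plus 3 SD, cut at about 18% in these data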
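Test system: CHO-K1 hM5 cells / Doses: single-point, 3 µM nominal / Times: Post-acetylcholine fluorescence recording 140 s / Technique: Fluo-8 calcium fluorescence / Measure: Max/basal fluorescence ratio as % of EC20–EC100 ACh window / Benchmarks: low control EC20 acetylcholine (0%), high control EC100 acetylcholine (100%) / Replicates: one well per compound, no replicates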
M5 ag = agonists of human muscarinic M5 receptor (CHRM5); actives 0.19% (n = 360,000); activation, % at 3 µM; P08912; CHO-K1 hM5 cells, Fluo-8 calcium fluorescence; 0% DMSO wells, 100% maximal acetylcholine response;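 active means activation above the run's mean over test compounds plus 3 SD, cut at about 23% in these data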;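 further: signal is peak over basal fluorescence ratio across the kinetic read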
Large screens that a line does not name were inactive. An excerpt weighted towards active compounds, which were near 1.8% of everything screened.

COc1ccccc1C(=O)NC(=O)COC(=O)c1ccc(Br)o1	none
Cc1ccc2nc(-c3ccc(O)cc3)oc2c1	none
Cc1cc(NC(=O)COc2ccc(F)c(Cl)c2)no1	CHRM4 PAM 19
Cc1cc(/C=C2\SC(=S)N(Cc3ccco3)C2=O)c(C)n1-c1ccccc1	CHRM5 PAM 21.5
COc1ccc(Cn2ccnc2)cc1[N+](=O)[O-]	none
CCc1nn(CCCC(=O)NCc2ccccc2C)c(=O)c2cc3occc3n12	none
c1ccc(CCCNc2ncnc3nc[nH]c23)cc1	none
O=C(O)C1CCN(C(=O)c2ccc3c(c2)OCO3)CC1	none
CCOC(=O)CSc1nc(C)c2cccc(C)c2n1	CHRM5 PAM 19
O=C(Nc1nncs1)C1CCCC1	CHRM5 PAM 19
COc1cc(N(C)C)ccc1[C@]1(O)C(=O)N(C)c2ccc(Br)cc21	none
Cc1csc(SCc2nnc(-c3ccc(Cl)cc3)o2)n1	none
COc1ccc(Nc2sc(C(=O)c3ccc(Cl)cc3)c(N)c2C(=O)Nc2ccccc2OC)cc1	M4 antag 49.8, M4 ag 73.6, M5 ag 38.6
CN(C)c1ccc(/C=C/C(=O)c2cccnc2)cc1	M4 ag 39.1, M5 ag 106.8
CCCCCCCCN1C(=O)[C@H](CC(=O)N2CCCC2)C[C@@]2(C(=O)OC)CCCCC=C12	none
COc1ccc(OCC(=O)N2c3ccccc3CC2C)c([N+](=O)[O-])c1 (stereo not given)	none
N#Cc1ccc[n+](CC(=O)c2ccc(Cl)cc2)c1	CHRM5 PAM 23
Cc1cc(C)cc(C(O)c2ncc(-c3ccccc3C(F)(F)F)[nH]2)c1 (stereo not given)	none
CNC(=O)c1ccc(NC(=O)C2CCN(S(=O)(=O)c3cccc(C(F)(F)F)c3)CC2)cc1	CHRM5 PAM 19
Cc1csc(C(=O)O)c1NC(=O)c1ccc(F)cc1	none
Cc1ccc(Cn2cccc(NC(=O)NC3CCCCC3)c2=O)cc1	CHRM5 PAM 34
O=c1c2ccccc2nc2n1CCN2Cc1ccc(Cl)cc1	M5 antag 28.8
O=C(COc1ccccc1)NC1CCS(=O)(=O)C1 (stereo not given)	none
Cc1cccc(N(CC(O)CN2CCCC2)S(=O)(=O)c2ccccc2)c1 (stereo not given)	none
COc1ccc(CNC(=O)C2CC(c3ccc(F)cc3)=NO2)cc1 (stereo not given)	CHRM4 PAM 36
CC(C)Cn1c(N)c(C=O)c(=O)n(C)c1=O	CHRM5 PAM 18.1
Cc1ccc(C(C)C)c(OCC(=O)NC(=S)Nc2ccccc2N2CCOCC2)c1	none
CCOc1ccccc1C1c2[nH]c3ccccc3c2C[C@H]2C(=O)N(C3CC3)CC(=O)N12 (stereo not given in full)	none
CCOC(=O)COc1ccc(S(=O)(=O)N2CCN(c3ccccc3F)CC2)cc1	none
CN(C)S(=O)(=O)c1cc(NC(=O)c2cc(=O)c3ccccc3o2)ccc1Cl	none
CC(C)c1ccc2c(c1)C(N1CCN(C)CC1)Cc1cccnc1S2 (stereo not given)	none
CC(C)C(O)(C#CCN1CCCCC1)c1ccccc1 (stereo not given)	M4 antag 97.6, M5 antag 98.3
COc1cccc(-c2cc(C(=O)N3CCN(c4ncccn4)CC3)c3ccccc3n2)c1	none
CCc1ccc(OCCCCN(C)Cc2ccccc2)cc1	M4 antag 30
S=c1cn[nH]c2ccccc12	none
Cc1noc(C)c1S(=O)(=O)Nc1ccc2c(c1)CC(=O)N([C@H](C)CO)C[C@H](C)[C@H](CN(C)S(=O)(=O)c1ccc(F)cc1)O2	M4 antag 58.9
CC(OC(=O)CNS(=O)(=O)c1ccc(C#N)cc1)C(=O)Nc1cccc(C#N)c1 (stereo not given)	none
Cc1nc2c(=O)n(C)c(=O)n(C)c2nc1Cl	M5 antag 28
CCN1C(=O)/C(=C/C=C2/SCCN2C)SC1=S	none
Nc1ccc(OCc2ccccc2)cc1	none
Cc1cc(C(=O)NCC(C)(C)N2CCOCC2)c(C)o1	none
COc1ccc(N2C(=O)c3ccc(C(=O)Nc4ccccc4O)cc3C2=O)cc1	none
O=C(c1ccc2c(c1)OCO2)C1CCCN(Cc2ccccc2OC(F)F)C1 (stereo not given)	M4 antag 40
Cc1cccc(OC(=O)n2c(=S)oc3cc(Cl)ccc32)c1	CHRM4 PAM 30
CC(C)OC(=O)Nc1ccc2c(c1)N(C(=O)N1CCN(C)CC1)c1ccccc1CC2	M4 antag 28, M5 antag 46
Cc1ccc(-n2ncc3c2CCCC3NC(=O)CCc2c(C)noc2C)cc1C (stereo not given)	none
CN(C)CCNc1ncnc2c1ncn2[C@H]1CN(Cc2ccc(-c3ccccc3)cc2)C[C@@H](CO)O1	none
COc1ccc(NC(=O)c2[nH]ncc2[N+](=O)[O-])cc1	CHRM5 PAM 18.1
CCOc1ccc(CCN2C(=S)N([C@@H](Cc3ccc(O)cc3)CN3CCC[C@@H]3CN3C(=S)NC[C@@H]3Cc3ccccc3)C[C@@H]2CC(C)C)cc1	none
Cc1ccc(C)c(N2CCN(S(=O)(=O)c3ccc4c(c3)NC(=O)CS4)CC2)c1	none
CCCSc1nc(NCc2ccco2)c2c3c(sc2n1)COC(C)(C)C3	CHRM4 PAM 43.2
Cc1[nH]c2c(C)cccc2c1CCNC(=O)c1ccc2c(c1[N+](=O)[O-])C(=O)c1ccccc1C2=O	M4 antag 29
O=c1[nH][nH]c(-c2ccccc2)c1C=Nc1ccc(F)cc1F	CHRM4 PAM 21.3
Cc1ccc(S(=O)(=O)n2cnc(C)c2)cc1	CHRM5 PAM 20
Cc1cc(C)c(OCC(=O)Nc2ccccc2N2CCOCC2)c(C)c1	M4 antag 35, M5 ag 28
CCN(CC)CCC=C(c1cccs1)c1cccs1	M4 antag 47, M5 antag 28
CC(=O)SCC[N+](C)(C)C	M5 ag 63
Cc1ccc(-n2ncc3c2CCCC3NC(=O)CCc2cnccn2)cc1C (stereo not given)	none
COc1ccccc1NS(=O)(=O)c1ccc2oc(SC(C)C(=O)N3CCNC3=O)nc2c1 (stereo not given)	M4 ag 32
O=S(=O)(c1ccccc1)N1N=C(c2cccs2)CC1c1ccc(Br)cc1 (stereo not given)	CHRM4 PAM 21
